Test results: ChEMBL document CHEMBL4808161, “Structure-Activity Relationship Study of Amidobenzimidazole Analogues Leading to Potent and Systemically Administrable Stimulator of Interferon Gene (STING) Agonists” (J Med Chem, 2021)
Calls of active or inactive are those of the source. No cut-off for these calls is given here.

Assays:
[1] = Half life in rat at 1 mg/kg, iv; format: ADME, organism-based; conditions: in vivo
[2] = AUClast in rat at 1 mg/kg, iv; format: ADME, organism-based; parameters: time 0 - last, route intravenous, dose 1 mg/kg; conditions: in vivo
[3] = Observed AUCinfinity in rat at 1 mg/kg, iv; format: ADME, organism-based; parameters: time infinity, route intravenous, dose 1 mg/kg; conditions: in vivo
[4] = Observed clearance in rat at 1 mg/kg, iv; format: ADME, organism-based; conditions: in vivo
[5] = Observed MRT infinity in rat at 1 mg/kg, iv; format: ADME, organism-based; conditions: in vivo
[6] = Observed volume of distribution at steady state in rat at 1 mg/kg, iv; format: ADME, organism-based; conditions: in vivo, read-out: Vdss
[7] = target: T1, Stimulator of interferon genes protein (Homo sapiens, UniProt Q86WV6); experiment: Binding affinity to 6His-tagged human STING measured after 3 hrs by HTRF assay
T1 sequence (Q86WV6 whole entry): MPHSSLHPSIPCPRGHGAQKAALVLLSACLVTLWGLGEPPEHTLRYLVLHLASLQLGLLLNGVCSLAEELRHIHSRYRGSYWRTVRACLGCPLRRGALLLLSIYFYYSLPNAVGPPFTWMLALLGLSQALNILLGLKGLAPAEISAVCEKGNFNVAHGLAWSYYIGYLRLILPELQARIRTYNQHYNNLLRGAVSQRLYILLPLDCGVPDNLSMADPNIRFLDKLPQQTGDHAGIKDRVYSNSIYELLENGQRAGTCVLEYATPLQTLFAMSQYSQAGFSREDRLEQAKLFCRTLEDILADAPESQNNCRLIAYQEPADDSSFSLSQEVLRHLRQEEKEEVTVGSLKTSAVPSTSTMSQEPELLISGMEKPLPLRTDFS

[8] = Toxicity in orthotopic BALB/c mouse co-inoculated with mouse 4T1 […] cells assessed as drug tolerance at 10 mg/kg, iv administered on day 1,4 and 7 post inoculation; format: organism-based; conditions: in vivo, 168 h, time 7 day
Outline: (§1)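 BALB/c mice received 5 × 10⁵ 4T1 cells into the breast fat pad (orthotopic), with n = 5. Dosing began when tumours reached about 50−100 mm³: 10 mg/kg iv on days 1, 4 and 7, against a vehicle group. Body weight and tumour volume were recorded twice weekly, with tolerance and survival followed after each injection.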

[9] = Toxicity in orthotopic BALB/c mouse co-inoculated with mouse 4T1 […] cells assessed as weight loss at 10 mg/kg, iv administered on day 1,4 and 7 post inoculation; format: organism-based; conditions: in vivo, 168 h, time 7 day; outline: as §1
[10] = target: T1, Stimulator of interferon genes protein; experiment: Activation of human STING expressed in THP1-Dual cells incubated for 24 hrs by secreted luciferase reporter gene assay
[11] = target: T2, Stimulator of interferon genes protein (Mus musculus, UniProt Q3TBT3); experiment: Activation of mouse STING expressed in RAW-Lucia ISG cells incubated for 24 hrs by secreted luciferase reporter gene assay
T2 sequence (Q3TBT3 whole entry): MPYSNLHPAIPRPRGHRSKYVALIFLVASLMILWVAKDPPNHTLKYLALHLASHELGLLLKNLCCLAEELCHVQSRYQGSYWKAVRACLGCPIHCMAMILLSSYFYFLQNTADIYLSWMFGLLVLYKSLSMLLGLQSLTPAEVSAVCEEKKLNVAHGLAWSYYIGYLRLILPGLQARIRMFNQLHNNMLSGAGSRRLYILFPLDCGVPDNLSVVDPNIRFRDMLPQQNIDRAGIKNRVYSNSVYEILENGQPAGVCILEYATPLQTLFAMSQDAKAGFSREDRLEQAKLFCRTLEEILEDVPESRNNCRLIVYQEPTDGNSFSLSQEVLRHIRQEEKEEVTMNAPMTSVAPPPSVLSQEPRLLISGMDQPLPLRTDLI

[12] = target: T1, Stimulator of interferon genes protein; experiment: Agonist activity at wild type human STING expressed in baculovirus infected Sf21 insect cells
[13] = target: Stimulator of interferon genes protein (Homo sapiens, UniProt Q86WV6, G230A/R293Q/R71H); experiment: Agonist activity at human STING HAQ expressed in baculovirus infected Sf21 insect cells
Sequence of Stimulator of interferon genes protein (Homo sapiens, UniProt Q86WV6, G230A/R293Q/R71H) (Q86WV6 whole entry R71H/G230A/R293Q): as the sequence (Q86WV6 whole entry) above, with R71H, G230A, R293Q counted along it

CT26 = experiment: Antitumor activity against mouse CT26 cells inoculated in BALB/c mouse assessed as inhibition of tumor growth IT(Intratumoral) administered on day 1,4 and 7 post inoculation; conditions: time 7.0 day

**Q.** For CCn1nc(C)cc1C(=O)/N=c1\[nH]c2cc(-c3ncn[nH]3)cc(OC)c2n1C/C=C/Cn1/c(=N/C(=O)c2cc(C)nn2CC)[nH]c2cc(C(N)=O)cc(OCCCN3CCOCC3)c21, which half-life [1] is on record?
**A.** The half-life was 41.8 min.

**Q.** What about the AUC(0-t) [2] of the same compound?
**A.** The AUC(0-t) was 678 ng·h/mL.

**Q.** And the AUC(0-inf) [3]?
**A.** Its AUC(0-inf) is 705 ng·h/mL.

**Q.** What about the clearance [4] of the same compound?
**A.** Its clearance is 23.9 mL/min/kg.

**Q.** And the MRT inf [5]?
**A.** Its MRT inf is 30.2 min.

**Q.** What about the Vd [6] of the same compound?
**A.** The Vd was 0.722 L/kg.

**Q.** What about the EC50 [7] of the same compound?
**A.** The EC50 was 0.0062 µM.

**Q.** What about the Activity [8] of the same compound?
**A.** The Activity was “Non-Toxic”.

**Q.** What about the Activity [9] of the same compound?
**A.** The Activity was “Toxic”.

**Q.** And the EC50 [10]?
**A.** The EC50 was 0.24 µM.

**Q.** What about the EC50 [11] of the same compound?
**A.** The EC50 was 39.5 µM.

**Q.** With COc1cc2cc(C(=O)CCC(=O)O)sc2cc1OC as the compound, how does the EC50 [12] read?
**A.** Its EC50 is 24 µM.

**Q.** What about the EC50 [13] of the same compound?
**A.** Its EC50 is 8.3 µM.

**Q.** For Cc1ccc2c(=O)c3cccc(CC(=O)O)c3oc2c1C, which inhibition (CT26) is on record?
**A.** The inhibition was “Active”.
